For data set [1], the system named is PBMC. Put plainly: Induction of IFNalpha production in primary human PBMC at 0.001 to 10 uM after 24 hrs by ELISA method. In kind it is functional, cell-based. Summed up: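 Fresh healthy-donor PBMCs were isolated by Ficoll and plated at 0.5 × 10^6 cells/well in RPMI-1640/10% FBS with antibiotics. Aqueous compound formulations were added for 24 h across 0.0001–10 µM. Supernatant IFNa was measured by ELISA. Data are from three donors, each run in triplicate, with SEM shown.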
For orientation: ELISA stands for enzyme-linked immunosorbent assay.

The test system of data set [2] is PBMC. Put plainly: Induction of TNFalpha production in primary human PBMC at 0.001 to 10 uM after 24 hrs by ELISA method. In kind it is functional, cell-based. Summed up: (§1)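 Ficoll-isolated healthy-donor PBMCs at 0.5 × 10^6 cells/well in RPMI-1640/10% FBS were stimulated 24 h with aqueous compound. Supernatant TNFa was assayed with a […]. Data are from three donors in triplicate, with SEM shown.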

For data set [3], the system named is PBMC. Put plainly: Induction of TNFalpha production in primary human PBMC after 24 hrs by ELISA method. In kind it is functional, cell-based. Summed up:
as §1

The next data set concerns the target T1, Toll-like receptor 7 (Homo sapiens, UniProt Q9NYK1).
T1 sequence (Q9NYK1 whole entry): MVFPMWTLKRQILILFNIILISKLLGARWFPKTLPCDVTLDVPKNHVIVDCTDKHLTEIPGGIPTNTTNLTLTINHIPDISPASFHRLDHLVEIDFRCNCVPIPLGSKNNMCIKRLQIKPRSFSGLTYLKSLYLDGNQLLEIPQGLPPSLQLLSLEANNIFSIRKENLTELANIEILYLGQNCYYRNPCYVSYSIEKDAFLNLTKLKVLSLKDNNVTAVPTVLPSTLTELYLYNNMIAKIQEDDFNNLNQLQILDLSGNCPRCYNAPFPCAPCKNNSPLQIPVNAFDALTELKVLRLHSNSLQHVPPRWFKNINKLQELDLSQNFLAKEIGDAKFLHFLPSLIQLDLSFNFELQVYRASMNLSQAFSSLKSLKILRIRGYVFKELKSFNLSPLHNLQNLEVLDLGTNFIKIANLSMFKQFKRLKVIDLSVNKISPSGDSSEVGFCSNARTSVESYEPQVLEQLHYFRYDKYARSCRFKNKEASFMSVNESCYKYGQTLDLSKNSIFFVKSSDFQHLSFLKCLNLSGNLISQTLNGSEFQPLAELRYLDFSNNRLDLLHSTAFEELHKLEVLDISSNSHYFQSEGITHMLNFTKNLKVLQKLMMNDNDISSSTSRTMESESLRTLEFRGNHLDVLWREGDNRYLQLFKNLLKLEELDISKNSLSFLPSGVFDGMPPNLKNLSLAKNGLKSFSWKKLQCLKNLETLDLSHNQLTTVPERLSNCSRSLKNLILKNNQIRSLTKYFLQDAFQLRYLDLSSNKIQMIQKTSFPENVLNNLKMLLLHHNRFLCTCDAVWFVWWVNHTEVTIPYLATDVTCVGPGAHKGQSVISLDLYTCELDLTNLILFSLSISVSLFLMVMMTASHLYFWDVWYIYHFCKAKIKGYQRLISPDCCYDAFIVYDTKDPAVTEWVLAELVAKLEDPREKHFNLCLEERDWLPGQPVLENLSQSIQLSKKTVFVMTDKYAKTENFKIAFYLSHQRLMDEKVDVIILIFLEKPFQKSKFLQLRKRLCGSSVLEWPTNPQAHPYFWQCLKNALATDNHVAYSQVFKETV
Put plainly: Activation of human TLR7 expressed in HEK293 cells after 24 hrs by NFkappaB-mediated SEAP reporter gene assay. In kind it is cell-based. Summed up:
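HEK293 cells stably transfected with hTLR7 or hTLR8 plus an NF-kB-driven SEAP reporter were kept in DMEM/10% FBS with selection antibiotics. Aqueous compound formulations were added for 24 h, and supernatant SEAP was read colorimetrically. Points were run in triplicate and averaged. Activity was scaled to the maximum of a reference agonist set at 100%. EC50 was taken from dose-response curves with 95% CI.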
Background: In a reporter assay the amount or activity of a reporter protein is the signal.

A further data set concerns the target T2, Toll-like receptor 8 (Homo sapiens, UniProt Q9NR97).
T2 sequence (Q9NR97 whole entry): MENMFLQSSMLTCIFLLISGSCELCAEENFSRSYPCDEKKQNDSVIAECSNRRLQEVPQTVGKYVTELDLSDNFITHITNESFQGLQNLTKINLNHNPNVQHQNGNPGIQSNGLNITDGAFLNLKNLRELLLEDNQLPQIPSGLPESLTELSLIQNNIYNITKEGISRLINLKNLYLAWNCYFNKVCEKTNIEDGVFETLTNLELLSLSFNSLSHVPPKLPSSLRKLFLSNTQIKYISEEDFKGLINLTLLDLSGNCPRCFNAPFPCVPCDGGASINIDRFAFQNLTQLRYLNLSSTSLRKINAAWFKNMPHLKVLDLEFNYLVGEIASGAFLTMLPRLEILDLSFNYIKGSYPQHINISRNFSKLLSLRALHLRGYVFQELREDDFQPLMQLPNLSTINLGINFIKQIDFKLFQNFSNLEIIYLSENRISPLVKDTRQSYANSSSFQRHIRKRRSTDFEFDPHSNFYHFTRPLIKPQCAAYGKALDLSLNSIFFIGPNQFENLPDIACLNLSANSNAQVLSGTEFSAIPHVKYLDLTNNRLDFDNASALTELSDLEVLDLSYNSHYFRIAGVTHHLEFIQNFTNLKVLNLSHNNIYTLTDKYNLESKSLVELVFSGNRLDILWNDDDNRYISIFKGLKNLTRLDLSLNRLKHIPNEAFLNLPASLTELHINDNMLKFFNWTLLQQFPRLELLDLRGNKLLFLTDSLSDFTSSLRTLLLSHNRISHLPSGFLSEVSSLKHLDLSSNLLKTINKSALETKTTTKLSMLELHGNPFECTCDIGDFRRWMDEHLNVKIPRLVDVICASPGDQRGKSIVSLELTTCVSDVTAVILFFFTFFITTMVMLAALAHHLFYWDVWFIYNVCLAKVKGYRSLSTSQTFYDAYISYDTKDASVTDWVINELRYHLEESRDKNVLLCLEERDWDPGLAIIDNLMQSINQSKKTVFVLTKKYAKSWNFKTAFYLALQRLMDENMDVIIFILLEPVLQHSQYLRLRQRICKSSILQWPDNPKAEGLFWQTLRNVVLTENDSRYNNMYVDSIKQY
The experiment in a line: Activation of human TLR8 expressed in HEK293 cells after 24 hrs by NFkappaB-mediated SEAP reporter gene assay. In kind it is cell-based. Summed up: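 HEK293 cells stably transfected with hTLR7 or hTLR8 plus an NF-kB-driven SEAP reporter were kept in DMEM/10% FBS with selection antibiotics. Aqueous compound formulations were added for 24 h, and supernatant SEAP was read colorimetrically. Points were run in triplicate and averaged.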

In data set [4] the test system is PBMC. Put plainly: Induction of IFNgamma production in primary human PBMC after 24 hrs by ELISA method. In kind it is functional, cell-based.
The subject of a further data set is HEK293. Put plainly: Toxicity against human TLR8 expressing HEK293 cells after 24 hrs by live/dead fixable aqua staining method. In kind it is cell-based. The following applies: hek293, 24 h. Summed up:
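HEK293-hTLR8 reporter cells were stimulated with compound for 24 h. Cells were then incubated with Live/Dead fixable Aqua dye for 30 min, washed extensively, and read for viability by flow cytometry.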

Data set [5] in a line: Induction of IL6 expression in human HLA-DR(+), CD11c(+) and CD123(-) expressing mDC after 24 hrs by intracellular cytokine staining method. In kind it is functional. Also on record: concentration or dose not given beside the values. The procedure, abridged: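 PBMCs were stimulated with aqueous compound for 24 h, with GolgiPlug (10 ng/ml) present for the final 6 h. Cells were washed and surface-stained for lineage markers (mDC HLA-DR+ CD11c+ CD123−; pDC HLA-DR+ CD11c− CD123+). They were then permeabilized with Perm/Fix buffer and stained with fluorochrome-conjugated anti-cytokine antibodies for flow cytometry.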

Data set [6] concerns PBMC. Put plainly: Reduction in IFNalpha production in primary human PBMC at >10 uM after 24 hrs by ELISA method. In kind it is functional, cell-based.

Consider five compounds from ChEMBL document CHEMBL3396959, “Structural requirements for TLR7-selective signaling by 9-(4-piperidinylalkyl)-8-oxoadenine derivatives” (Bioorg Med Chem Lett, 2015).

Calls of active or inactive are those of the source. The rule behind the calls is not given here.

Consider `CCCCOc1nc(N)c2[nH]c(=O)n(CCCC3CCNCC3)c2n1.Cl`, for which the result with PBMC [1], with PBMC [3] and in the data set with PBMC [4] was Active. The Activity result in the data set on PBMC [2] is “Dose-dependent effect”; with HEK293 it was “Non-toxic”; in [5] it was 8.27%. For the same compound, the EC50 (commonly the concentration needed to bring the measured effect to its halfway point) on Toll-like receptor 7 (read-out: EC50) amounted to 0.62 µM; on Toll-like receptor 8 (read-out: EC50), 260 µM. Further, the inhibition result with PBMC [6] was “Dose-dependent effect”.

Consider `CCCCOc1nc(N)c2[nH]c(=O)n(CCC3CCNCC3)c2n1.Cl`, for which the result in the data set on PBMC [1], in the data set on PBMC [3] and in the data set with PBMC [4] was Active. For the same compound, the Activity entry is “Dose-dependent effect” in the data set on PBMC [2], “Non-toxic” in the data set with HEK293 and 4.91% in data set [5]. Further, the results for the EC50 at Toll-like receptor 7 (read-out: EC50) and on Toll-like receptor 8 (read-out: EC50) were 0.15 µM and 231 µM, respectively. In the data set on PBMC [6], the inhibition entry was “Dose-dependent effect”.

Turning to `CCCCOc1nc(N)c2[nH]c(=O)n(CCCCC3CCNCC3)c2n1.Cl`, the outcome in the data set on PBMC [1], in the data set on PBMC [3] and in the data set on PBMC [4] was Active. Also, the Activity result in the data set with PBMC [2] is “Dose-dependent effect”; in the data set with HEK293, “Toxic”; in data set [5], 22.3%. In addition, the EC50 was 0.15 µM on Toll-like receptor 7 (read-out: EC50) and 131 µM at Toll-like receptor 8 (read-out: EC50). Also, the inhibition entry in the data set on PBMC [6] was “Dose-dependent effect”.

For `CCCCOc1nc(N)c2[nH]c(=O)n(C3CCNCC3)c2n1.Cl`, the outcome in the data set on PBMC [1], in the data set with PBMC [3] and with PBMC [4] was inactive. In addition, the EC50 result at Toll-like receptor 7 (hek293) and at Toll-like receptor 8 (hek293) was “Not Active” throughout.

As for `CCCCOc1nc(N)c2[nH]c(=O)n(CCCCCCC3CCNCC3)c2n1.Cl`, the outcome with PBMC [1], in the data set with PBMC [3] and in the data set on PBMC [4] was Active. For the same compound, the results for the Activity entry (with PBMC [2]; in [5]) were “Dose-dependent effect” and 28.5%, respectively. The figures for the concentration giving a half-maximal response (EC50) at Toll-like receptor 7 (read-out: EC50) and at Toll-like receptor 8 (read-out: EC50) were 0.23 µM and 29 µM, respectively. Also, in the data set with PBMC [6], the inhibition result was “Dose-dependent effect”.
